From PubChem
Compounds with a hit are over-represented: about 2.3% of the library has one in this group of screens.
Rpn11 inh: blocks the human proteasome subunit Rpn11 | human 26S proteasome, Ub4-pepOG fluorescence polarization; 20S core pre-blocked with epoxomicin | calls only at 20 µM | 360,000 tested, 0.59% active | AID 588493;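 active means inhibition at 20 µM, scaled to each plate's controls, above about 33%, limit read from the data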
TPT1 inhibitor: C. albicans TPT1 enzyme inhibition; recombinant caTPT1, FP RNA substrate dephosphorylation; inhibition, % at 5 µM; 300,000 tested, 0.81% active; AID 1962;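 active means inhibition above the mean of all tested compounds plus 3 SD, set per screening campaign, cut at about 24% in these data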;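 further: plate controls were DMSO alone for no effect and ferristatin control at 100 nM for full effect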
CRFBP-R2 agonist: agonists of human CRF-binding protein/CRF-R2 receptor complex; HEK293 CRF-R2/CRF-BP, calcium dye fluorescence (FLIPR); percent of saturating CRF peptide response; AID 588473; 350,000 tested, 0.46% active; activation, % at 13.2 µM;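 active means activation of at least 50%, plus an integration ratio under a set limit after plate pattern correction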;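 further: plate controls were neutral control wells without compound for no effect and CRF at EC100 for full effect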
HNF4A DNA FP: change in binding of human HNF4 alpha to DNA | HNF4a-FITC DNA binding, fluorescence polarization, 1 h | activity change, % at 10 µM | 360,000 tested, 0.3% active; in the data active means activity change above about 30%, passing the limit was not always enough
CRFR2-BP antag: CRF-BP/CRF-R2 complex antagonism; HEK293 CRF-R2/CRF-BP, CRF-induced calcium fluorescence; inhibition, % at 11.8 µM; 350,000 tested, 0.59% active;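 active means inhibition of the ligand-induced calcium signal above about 50% at the single tested concentration, limit read from the data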
CSN deneddyl inh: inhibitors of human CSN-mediated cullin deneddylation; Q92905; Purified CSN, SCF-Nedd8-OG deneddylation, fluorescence polarization; inhibition, % at 12.5 µM; 360,000 tested, 0.38% active; AID 651999;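 active means pattern-corrected inhibition above about 35%, with an unprinted fluorescence ratio check between 0.5 and 1.5, limit read from the data, passing the limit was not always enough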;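 further: 0% = enzyme with substrate and 100% = substrate without enzyme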
Target sequence (Q92905 whole entry, looked up, one chain of several): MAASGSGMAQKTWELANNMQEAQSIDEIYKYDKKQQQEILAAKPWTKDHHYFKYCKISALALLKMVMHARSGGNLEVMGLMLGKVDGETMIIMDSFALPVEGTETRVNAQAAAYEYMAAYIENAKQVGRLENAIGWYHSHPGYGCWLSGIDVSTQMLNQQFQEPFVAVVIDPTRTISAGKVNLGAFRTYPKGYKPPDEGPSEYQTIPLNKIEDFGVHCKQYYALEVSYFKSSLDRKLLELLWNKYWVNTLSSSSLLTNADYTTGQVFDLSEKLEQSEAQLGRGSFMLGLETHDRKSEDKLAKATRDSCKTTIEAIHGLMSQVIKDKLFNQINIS
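Assay system: purified human Csn5 enzyme expressed in HEK293T cells; measure: % inhibition; also added: SCFSkp2-Nedd8OG substrate at 10 nM final; technique: fluorescence polarization; times: reaction 90 min, room temperature; medium: Tris buffer pH 7.5, NaCl, DTT, Tween-20, trehalose, ovalbumin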
TPT1 inh confirm: TPT1 (C. albicans) inhibition, confirmation. inhibition, % at 5 µM. recombinant caTPT1, fluorescence polarization, RNase T1 coupled. shares compounds with TPT1 inhibitor. 2,400 tested, 74% active;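 active means inhibition above the primary screen limit, the mean inhibition of all tested compounds plus 3 SD, cut at about 25% in these data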
RNase T1 inh: counter-screen for TPT1 inhibitors: inhibitors of Aspergillus oryzae RNase T1; shares compounds with TPT1 inhibitor; RNase T1 cleavage, fluorescence polarization, 1536-well; inhibition, % at 5 µM; 2,400 tested, 83% active; AID 2153;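 active means inhibition above the solvent-only control well mean plus 3 SD, limit set per screening run, cut at about 23% in these data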;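 further: plate controls were DMSO wells with enzyme for no effect and wells without RNase T1 for full effect; inhibitors block cleavage so intact labeled substrate keeps polarization high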
Target sequence (P00651 whole entry, looked up): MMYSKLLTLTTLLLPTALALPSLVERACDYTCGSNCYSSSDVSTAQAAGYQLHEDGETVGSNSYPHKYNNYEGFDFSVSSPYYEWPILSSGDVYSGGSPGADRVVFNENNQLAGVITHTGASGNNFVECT
* = called active by the depositor; i = inactive; · = not tested or not shown; + = active, no number.

SMILES	Rpn11 inh	TPT1 inhibitor	CRFBP-R2 agonist	HNF4A DNA FP	CRFR2-BP antag	CSN deneddyl inh	TPT1 inh confirm	RNase T1 inh
COc1ccc(NC(=O)c2cc(S(=O)(=O)Nc3ccc(OC)cc3)cs2)cc1	i	47.4*	1.2	1.1	-11.0	-4.9	5.5	6.9
CCCCN1C(=O)/C(=C/C=C2/CC(C)(C)CN2C)SC1=S	·	169.1*	195.6*	-78.4	-267.7	-95.2	173.5*	159.7*
CC(NC(=O)CNC(=O)OCc1ccccc1)C(=O)N1CC(O)CC1C(=O)OCc1ccccc1 (stereo unspecified)	i	-4.3	-1.7	-2.8	12.5	-3.3	·	·
CCn1c(SCc2ccc(C(=O)Nc3nccs3)cc2)nnc1-c1ccc(NC(C)=O)cc1	i	-5.6	-2.8	-0.5	-6.0	3.1	·	·
Cc1nc2cc(NS(=O)(=O)c3ccccc3F)ccc2s1	i	1.5	-3.5	1.2	11.2	-2.4	·	·
CCOCC(=O)Nc1ccc([N+](=O)[O-])cc1OC	i	35.9*	-3.5	-4.4	14.7	-2.4	2.8	6.4
Cc1ccc(NC(=O)CCNS(=O)(=O)c2cccc3nonc23)cc1	i	-1.9	-3.1	-0.3	9.4	-2.4	·	·
CCN(CC)c1ccc(/C=N/N2C(=O)c3ccccc3C2=O)c(O)c1	i	45.4*	23.0	1.1	-13.3	2.4	9.9	12.4
O=C(CCc1ccccc1)c1nnc(-c2ccccc2)o1	i	-1.9	2.1	0.4	-5.0	1.9	·	·
Oc1cccc(Nc2c3ccccc3nc3ccccc23)c1	i	53.5*	-0.1	-3.3	20.3	-5.0	4.0	11.2
CCN(CC)c1ccc(/C=C2\C(=O)c3ccc(C(=O)O)cc3C2=O)cc1	·	142.5*	247.9*	84.0*	-243.0	110.5	121.5*	115.7*
COc1ccc(/C(O)=C2\C(=O)C(=O)N(CCN(C)C)C2c2cc(OC)c(OC)c(OC)c2)c(C)c1 (stereo unspecified)	i	-4.3	1.3	2.3	-16.1	1.5	·	·
CC[n+]1c(/C=C/C=C/N(C(C)=O)c2ccccc2)sc2cc(OC)ccc21	·	56.1*	146.4*	·	-126.5	·	75.9*	81.0*
Cc1cc(C(=O)OCC(=O)c2ccc(Br)s2)c(C)o1	·	30.3*	·	·	·	·	5.6	10.0
COc1cc(/C=C(\C#N)c2nc3ccccc3s2)ccc1OCC(=O)Nc1ccccc1	·	60.0*	10.5	33.0*	-32.9	39.7*	32.5*	43.9*
CC(=O)Nc1ccc(OCc2ccc3c(c2)OCO3)cc1	i	-3.9	2.1	-0.1	-0.4	1.8	·	·
CCCCc1ccc(CC2S/C(=C(\C#N)C(=O)N3CCOCC3)N(c3ccccc3)C2=O)cc1 (stereo unspecified)	i	34.6*	0.0	0.0	-22.4	1.5	61.9*	73.7*
COc1ccccc1OC(=O)Nc1ccc(Cl)cc1	i	40.6*	0.9	0.6	-3.6	1.1	4.0	5.5
CCn1c(C)cc(/C=C2/SC(=S)NC2=O)c1C	i	98.5*	0.1	6.1	-3.5	-9.8	105.3*	119.2*
COc1cc(/C=C/C(=O)O)cc(OC)c1O	i	-2.8	-2.3	-1.6	-10.0	-4.4	·	·
CN1CCc2c(sc(NC(=O)c3ccc(S(=O)(=O)N4CCCCCC4)cc3)c2C(N)=O)C1	+	119.2*	126.7*	36.9	-146.0	21.6	125.5*	125.0*
CN(C)c1ccc(/C=C(/NC(=O)c2ccccc2)C(=O)NCCN2CCOCC2)cc1	i	48.5*	1.7	5.3	-8.7	9.1	11.4	17.0
Cn1c(SCc2cccnc2)nc2cccnc21	i	1.8	-0.1	1.0	-7.6	5.1	·	·
CN1CCc2c(sc3nc(NN)n(-c4ccc(Cl)cc4)c(=O)c23)C1	+	38.3*	9.2	19.5	-10.4	13.8	18.1	24.1*
Cn1cc(CNCc2ccccc2OCC(O)CN2CCc3ccccc3C2)cn1 (stereo unspecified)	i	26.4*	2.5	3.4	-4.6	-5.8	9.4	11.5
SMILES	Rpn11 inh	TPT1 inhibitor	CRFBP-R2 agonist	HNF4A DNA FP	CRFR2-BP antag	CSN deneddyl inh	TPT1 inh confirm	RNase T1 inh
CC1C/C(=C/c2cccn2C)C(=O)/C(=C/c2cccn2C)C1 (stereo unspecified)	·	190.6*	127.5*	91.2	-184.1	-66.5	187.0*	169.6*
Cc1ccc(O)c(NC(=O)c2noc3c2CCCCC3)c1	i	25.1*	0.3	-12.8	1.0	2.0	-0.4	4.4
CC(=O)Oc1cccc(N2C(=O)c3cccc4c([N+](=O)[O-])ccc(c34)C2=O)c1	i	43.5*	4.6	-17.2	31.4	-5.7	43.1*	59.1*
O=C(C[n+]1cc(-c2ccc(F)cc2)n2c1CCC2)Nc1nc(-c2ccccc2)cs1	i	1.3	-0.3	2.9	14.4	2.5	·	·
Cc1nc2ccc(NC(=O)c3ccco3)cc2nc1C	i	1.8	-0.1	-1.3	25.1	4.4	·	·
CCCCn1c2nc3ccccc3nc2c2c(=O)n(CCC)cnc21	i	-4.5	1.5	-0.7	0.0	4.0	·	·
CCOC(=O)C1=C(CSc2nc(CC)c(C)cc2C#N)OC(N)=C(C#N)C1c1ccccc1 (stereo unspecified)	i	3.7	3.5	3.0	16.8	-0.1	·	·
CN(CCc1ccccc1)c1cc2c(c3c1ccn3C)C1CCC2O1 (stereo unspecified)	i	·	·	4.4	·	0.1	·	·
O=C(/C=C/c1ccc(Cl)cc1Cl)Nc1ccc(CN2CCOCC2)cc1	i	-4.8	10.9	3.7	-52.4	-0.2	·	·
O=C(NC1CCSc2ccccc21)c1ccccc1Cl (stereo unspecified)	i	-1.2	0.1	3.5	8.4	1.9	·	·
N/C(=N\c1nc(CSc2nc3ccccc3s2)cc(=O)[nH]1)Nc1ccc(F)cc1	i	-0.8	0.3	-1.0	-13.2	-4.0	·	·
CCC(NC(=O)CN1CCN(C(=O)c2cccs2)CC1)c1ccc(C)cc1 (stereo unspecified)	i	·	0.4	3.1	-4.8	-5.2	·	·
CCN(CC)c1ccc2cc(C(=O)NCc3ccc(F)cc3)c(=N)oc2c1	·	77.6*	·	64.6	·	7.3	109.3*	108.7*
COc1cc([N+](=O)[O-])ccc1NC(=O)CN(C)C	i	26.3*	-0.5	-4.5	5.8	3.0	2.4	8.0
Cc1ccc(C(=O)NNC(=O)CCCN2C(=O)/C(=C/c3ccccc3Cl)SC2=S)cc1	i	38.5*	-1.1	5.2	-35.5	5.1	6.9	11.9
C/C(=N\Nc1ccc([N+](=O)[O-])cc1)c1ccco1	i	47.6*	10.2	24.7	-22.5	9.9	55.6*	68.8*
C=CCNc1nc(N)c([N+](=O)[O-])c(Nc2cccc(Cl)c2)n1	i	36.3*	0.5	0.5	-23.7	1.2	2.8	5.2
